ChEMBL document CHEMBL3421532, “Synthesis and antiproliferative activity of α-branched α,β-unsaturated ketones in human hematological and solid cancer cell lines” (Eur J Med Chem, 2015)
The source made the active and inactive calls. The calls are words filed in the database; no cut-off is given here.

Legend:
[1] = Cell cycle arrest at G0/G1 phase in human NB4 cells at 1 uM by flow cytometry; assay type: functional, cell-based; settings: NB-4
NB-4 [2] = test: Antiproliferative activity against human NB4 cells assessed as decrease in cell viability at 1 uM after 96 hrs by trypan blue exclusion test; assay type: functional, cell-based
In short: (§1)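 Log-phase NB4 cells at 0.5 × 10⁶ cells/ml were exposed to test agent alone or combined with 1 µM retinoic acid for 24, 48, 72 and 96 h. At each time point, aliquots were stained with 0.2% trypan blue, and viable and dead cells were counted on a hematocytometer.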

[3] = Induction of apoptosis in human NB4 cells assessed as cell death; assay type: functional, NB-4
In short: (§2)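 NB4 acute promyelocytic leukemia cells were grown in RPMI 1640 + GlutaMAX with 10% FBS and penicillin/streptomycin at 37 °C under 5% CO₂. Cells were seeded in 6-well plates at 1∙10⁶ per well and treated for 24 and 48 h; DMSO served as the solvent control. Apoptotic cells were quantified by annexin V binding. Values are the mean of two independent experiments.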

[4] = Cell cycle arrest in human NB4 cells assessed as accumulation of cells at G0/G1 phase at 1 uM after 24 hrs by flow cytometry in presence of 1 uM all-trans retinoic acid; assay type: functional, cell-based; settings: NB-4
NB-4 [5] = test: Induction of cell death in human NB4 cells assessed as elevated sub-G1 population at 10 uM after 48 hrs by flow cytometry; assay type: functional, cell-based
In short: (§3)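 Cells seeded in 6-well plates at 1∙10⁶ (NB4) or 0.45∙10⁶ (A549, MCF-7) per well. Treated for 48 h at 10 (NB4, MCF-7), 20 and 30 (A549), or, for NB4, a lower 5; DMSO solvent control. Cell cycle phase distribution and sub-G1 measured by flow cytometry. Mean of two independent experiments.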

NB-4 [6] = test: Induction of granulocytic differentiation in human NB4 cells at 1 uM after 48 hrs by CD11b assay (reference value: 8.5%); assay type: functional
MCF7 [7] = test: Antiproliferative activity against human MCF7 cells assessed as cell growth inhibition after 48 hrs by XTT assay; assay type: functional, cell-based; settings: MCF7, 48 h
In short: (§4)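 NB4 grown in RPMI 1640 with 10% FBS and penicillin/streptomycin, A549 and MCF-7 in DMEM, all at 37 °C and 5% CO2. Cells seeded at 1.5∙10⁴ (NB4) or 1.0∙10⁴ (A549, MCF-7) per well. Adherent lines dosed 24 h after plating, NB4 shortly after. Triplicate concentrations from 0.1 to 100, DMSO control at 0.5% v/v. After 48 h exposure, XTT added for 2 h. A450 minus A690 read, GI50 reported with SE.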

[8] = Antiproliferative activity against human NB4 cells assessed as cell growth inhibition after 48 hrs by XTT assay; assay type: functional, cell-based; settings: NB-4, 48 h; in short: as §4
NB-4 [9] = test: Antiproliferative activity against human NB4 cells assessed as decrease in cell viability at 1uM in presence of 1 uM all-trans retinoic acid after 96 hrs by trypan blue exclusion test; assay type: functional, cell-based; in short: as §1
NB-4 [10] = test: Acceleration of RA-induced granulocytic differentiation in human NB4 cells at 1 uM after 48 hrs by CD11b assay in presence of 1 uM all-trans retinoic acid (reference value: 79.9%); assay type: functional
NB-4 [11] = test: Induction of apoptosis in human NB4 cells at 5 uM after 24 to 48 hrs by annexin V binding assay; assay type: functional, cell-based
In short: (§5)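 Cells seeded in 6-well plates at 1∙10⁶ (NB4) or 0.45∙10⁶ (A549, MCF-7) per well. Treated at 5 (NB4), 20 and 30 (A549) or 10 (MCF-7). Apoptotic cell percentage measured by annexin V binding after 24 and 48 h. Mean of two independent experiments.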

NB-4 [12] = test: Induction of granulocytic differentiation in human NB4 cells at 1 uM after 24 to 96 hrs by NBT assay; assay type: functional, cell-based
In short: (§6)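 NB4 cells were treated with agent, 1 µM retinoic acid, or both, for 24–96 h. Differentiation was scored as reduction of NBT to formazan after PMA stimulation. NBT-positive cells were counted in 5 non-overlapping fields at ×400 and averaged per field. Three independent experiments; mean ± SD.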

A549 [13] = test: Antiproliferative activity against human A549 cells assessed as cell growth inhibition after 48 hrs by XTT assay; assay type: functional, cell-based; settings: A549, 48 h; in short: as §4
NB-4 [14] = test: Acceleration of RA-induced granulocytic differentiation in human NB4 cells at 1 uM after 24 to 96 hrs by NBT assay in presence of 1 uM all-trans retinoic acid relative to control; assay type: functional; in short: as §6
[15] = Cell cycle arrest in human NB4 cells assessed as increase in cell population at G0/G1 phase at 5 uM after 48 hrs by flow cytometry; assay type: functional, cell-based; settings: NB-4; in short: as §3
NB-4 [16] = test: Acceleration of RA-induced granulocytic differentiation in human NB4 cells in presence of all-trans retinoic acid relative to control; assay type: functional
[17] = Cell cycle arrest in human NB4 cells assessed as increase in cell population at G2/M phase at 5 uM after 48 hrs by flow cytometry; assay type: functional, cell-based; settings: NB-4; in short: as §3
[18] = Cell cycle arrest in human NB4 cells assessed as increase in cell population at S phase at 5 uM after 48 hrs by flow cytometry; assay type: functional, cell-based; settings: NB-4; in short: as §3
[19] = Induction of apoptosis in human NB4 cells assessed as cell death at 5 uM after 24 hrs by annexin V binding assay; assay type: functional, NB-4; in short: as §2
A549 [20] = test: Cell cycle arrest in human A549 cells assessed as slight increase in cell accumulation at G2/M phase at 20 uM after 48 hrs by flow cytometry; assay type: functional, cell-based; in short: as §3
A549 [21] = test: Induction of apoptosis in human A549 cells at 20 to 30 uM after 24 to 48 hrs by annexin V binding assay; assay type: functional, cell-based; in short: as §5
MCF7 [22] = test: Cell cycle arrest in human MCF7 cells assessed as increase in cell population at S phase at 10 uM after 48 hrs by flow cytometry; assay type: functional, cell-based; in short: as §3
MCF7 [23] = test: Cell cycle arrest in human MCF7 cells assessed as increase in cell population at G2/M phase at 10 uM after 48 hrs by flow cytometry; assay type: functional, cell-based; in short: as §3
A549 [24] = test: Cell cycle arrest in human A549 cells assessed as slight increase in cell population at S phase at 20 uM after 48 hrs by flow cytometry; assay type: functional, cell-based; in short: as §3
A549 [25] = test: Cell cycle arrest in human A549 cells assessed as increase in cell population at S phase at 30 uM after 48 hrs by flow cytometry; assay type: functional, cell-based; in short: as §3
MCF7 [26] = test: Induction of apoptosis in human MCF7 cells at 10 uM after 24 to 48 hrs by annexin V binding assay; assay type: functional, cell-based; in short: as §5

CC1=C(/C=C/C(C)=C/C=C/C(C)=C/C(=O)O)C(C)(C)CCC1
Activity [1]: 17.3% | Activity (NB-4 [2]): Active

O=[As][As+](=O)[O-] (stereo not given) [ARSENIC TRIOXIDE]
Activity [3]: 27%

COc1ccc(C(=O)/C(=C/c2ccc([N+](=O)[O-])cc2)CC(C)C)cc1
Activity [1]: inactive | Activity [4]: 18.2% | Activity (NB-4 [5]): Active | Activity (NB-4 [6]): 9.5% | IC50 (MCF7 [7]): > 100 µM | IC50 [8]: 0.6 µM | Activity (NB-4 [9]): Active | Activity (NB-4 [10]): 87.9% | Activity (NB-4 [11]): inactive | inhibition (NB-4 [2]): Active | Activity (NB-4 [12]): inactive | IC50 (A549 [13]): > 100 µM | Activity (NB-4 [14]): 8% | Activity [15]: Active

COc1cc2nc(N3CCCN(C)CC3)nc(NC3CCN(Cc4ccccc4)CC3)c2cc1OC
Activity (NB-4 [16]): 10%

C=C(C/C(=C\c1ccc(OC(=O)c2ccccc2)cc1)C(=O)c1ccc(OC)cc1)C(=O)c1ccc(OC)cc1
Activity (NB-4 [5]): Active | IC50 (MCF7 [7]): > 100 µM | IC50 [8]: 6.7 µM | Activity [17]: Active | IC50 (A549 [13]): > 100 µM

C=C(C(=O)c1ccc(OC)cc1OC)C(OC(C)=O)c1ccc([N+](=O)[O-])cc1 (stereo not given)
Activity (NB-4 [5]): Active | IC50 (MCF7 [7]): 10.4 µM | IC50 [8]: 5 µM | Activity [18]: Active | Activity [19]: >50% | IC50 (A549 [13]): 43.5 µM

C=C(C(=O)c1ccc(OC)cc1)C(OC(C)=O)c1ccc(Cl)cc1Cl (stereo not given)
Activity (A549 [20]): Active | Activity (A549 [21]): Active | Activity (NB-4 [5]): Active | IC50 (MCF7 [7]): 8.3 µM | IC50 [8]: 5.4 µM | Activity (MCF7 [22]): Active | Activity (MCF7 [23]): Active | Activity [18]: Active | Activity [19]: >50% | Activity (A549 [24]): Active | Activity (A549 [25]): Active | IC50 (A549 [13]): 17.6 µM

C=C(C(=O)c1ccc(OC)cc1)C(O)c1ccc([N+](=O)[O-])cc1 (stereo not given)
Activity (NB-4 [5]): Active | IC50 (MCF7 [7]): 11 µM | IC50 [8]: 5.4 µM | Activity (MCF7 [22]): Active | Activity [17]: Active | Activity (MCF7 [23]): Active | IC50 (A549 [13]): 23.8 µM

O=C(/C=C/c1cccc(S(=O)(=O)Nc2ccccc2)c1)NO [BELINOSTAT]
Activity (NB-4 [16]): 13% | Activity [3]: 20%

COc1cccc2c1C(=O)c1c(O)c3c(c(O)c1C2=O)C[C@@](O)(C(=O)CO)C[C@@H]3O[C@H]1C[C@H](N)[C@H](O)[C@H](C)O1 [DOXORUBICIN]
Activity [3]: 80%

CC(=O)OC/C(=C\c1ccccc1F)C(=O)c1ccccc1
Activity (NB-4 [5]): Active | IC50 (MCF7 [7]): 14.6 µM | IC50 [8]: 5.8 µM | Activity [18]: Active | Activity [19]: >50% | IC50 (A549 [13]): 68.7 µM

CCN(CC)C/C(=C\c1ccc([N+](=O)[O-])cc1)C(=O)c1ccc(OC)cc1
Activity (NB-4 [5]): Active | IC50 (MCF7 [7]): 4.3 µM | IC50 [8]: 1.2 µM | Activity (MCF7 [22]): Active | Activity (MCF7 [23]): Active | Activity [18]: Active | Activity (MCF7 [26]): Active | IC50 (A549 [13]): 22 µM
